# Results reported in ChEMBL document CHEMBL4270594, “Design, synthesis and pharmacological evaluation of new 3-(1H-benzimidazol-2-yl)quinolin-2(1H)-one derivatives as potential antitumor agents” (Eur J Med Chem, 2018).
# The source made the active and inactive calls. The rule behind the calls is not given here.
# Experiments:
# Mus musculus [1] = assay: Upregulation of Bax protein expression in tumor tissues of Balb/c nude mouse xenografted with human Bel7404 cells at 25 to 50 mg/kg, ip bid for 20 days measured on day 21 by Western blot analysis; type: functional, organism-based
# BEL-7404 tumor cell line [2] = assay: Antitumor activity against human Bel7404 cells xenografted in Balb/c nude mouse assessed as relative tumor volume increment rate at 25 mg/kg, ip bid for 20 days measured on day 21 post last dose relative to control; type: functional
# Mus musculus [3] = assay: Downregulation of PARP protein expression in tumor tissues of Balb/c nude mouse xenografted with human Bel7404 cells at 25 to 50 mg/kg, ip bid for 20 days measured on day 21 by Western blot analysis; type: functional, organism-based
# Mus musculus [4] = assay: Effect on caspase-3 protein expression in tumor tissues of Balb/c nude mouse xenografted with human Bel7404 cells at 25 to 50 mg/kg, ip bid for 20 days measured on day 21 by Western blot analysis; type: functional, organism-based
# Mus musculus [5] = assay: Toxicity in Balb/c nude mouse xenografted with human Bel7404 cells assessed as change in body weight at 25 to 50 mg/kg, ip bid for 20 days; type: organism-based; conditions: in vivo, 480 h
# BEL-7404 tumor cell line [6] = assay: Cell cycle arrest in human Bel7404 cells assessed as accumulation at S-phase at 9 uM after 48 hrs by propidium iodide staining based flow cytometry (reference value: 22%); type: functional
# HepG2 [7] = assay: Downregulation of CDK1 protein expression in human HepG2 cells at 6 to 10 uM after 12 hrs by Western blot analysis; type: functional, cell-based
# HepG2 [8] = assay: Cell cycle arrest in human HepG2 cells assessed as accumulation at G1-phase at 8 uM after 48 hrs by propidium iodide staining based flow cytometry (reference value: 50.47%); type: functional
# HepG2 [9] = assay: Cell cycle arrest in human HepG2 cells assessed as accumulation at S-phase at 6 uM after 48 hrs by propidium iodide staining based flow cytometry (reference value: 30.49%); type: functional
# HepG2 [10] = assay: Cell cycle arrest in human HepG2 cells assessed as accumulation at G2-phase at 6 uM after 48 hrs by propidium iodide staining based flow cytometry (reference value: 19.04%); type: functional
# HepG2 [11] = assay: Induction of mitochondrial cytochrome-c release in to cytotol in human HepG2 cells at 6 to 10 uM after 12 hrs by Western blot analysis; type: functional, cell-based
# HepG2 [12] = assay: Upregulation of p27 protein expression in human HepG2 cells at 6 to 10 uM after 12 hrs by Western blot analysis; type: functional, cell-based
# In short: (§1)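 HepG2 cell lysates after compound treatment analyzed by western blot for the target protein, compared with untreated negative control.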
# HepG2 [13] = assay: Induction of apoptosis in human HepG2 cells assessed as late apoptotic cells at 10 uM after 24 hrs by Annexin V-FITC/ propidium iodide staining based flow cytometry (reference value: 1.91%); type: functional
# HepG2 [14] = assay: Downregulation of Cyclin-B1 protein expression in human HepG2 cells at 6 to 10 uM after 12 hrs by Western blot analysis; type: functional, cell-based
# Mus musculus [15] = assay: Upregulation of APAF-1 protein expression in tumor tissues of Balb/c nude mouse xenografted with human NCI-H460 cells at 25 to 50 mg/kg, ip bid for 13 days measured on day 14 by Western blot analysis; type: functional, organism-based
# HepG2 [16] = assay: Cell cycle arrest in human HepG2 cells assessed as accumulation at G1-phase at 10 uM after 48 hrs by propidium iodide staining based flow cytometry (reference value: 50.47%); type: functional
# HepG2 [17] = assay: Cell cycle arrest in human HepG2 cells assessed as accumulation at G2/M phase after 48 hrs by propidium iodide staining based flow cytometry; type: functional
# Mus musculus [18] = assay: Upregulation of p53 protein expression in tumor tissues of Balb/c nude mouse xenografted with human NCI-H460 cells at 25 to 50 mg/kg, ip bid for 13 days measured on day 14 by Western blot analysis; type: functional, organism-based
# In short: (§2)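 Tumors from NCI-H460 xenografted BALB/c nude mice (25 or 50 mg/kg, vehicle 5% DMSO in saline) collected at day 14; protein levels in tumor tissue determined by western blot versus vehicle control.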
# HepG2 [19] = assay: Upregulation of caspase-3 protein expression in human HepG2 cells at 6 to 10 uM after 12 hrs by Western blot analysis; type: functional, cell-based; in short: as §1
# HepG2 [20] = assay: Downregulation of CDC25C protein expression in human HepG2 cells at 6 to 10 uM after 12 hrs by Western blot analysis; type: functional, cell-based
# HepG2 [21] = assay: Induction of apoptosis in human HepG2 cells assessed as necrotic cells at 6 uM after 24 hrs by Annexin V-FITC/ propidium iodide staining based flow cytometry (reference value: 0.28%); type: functional
# HepG2 [22] = assay: Induction of apoptosis in human HepG2 cells assessed as early apoptotic cells at 8 uM after 24 hrs by Annexin V-FITC/ propidium iodide staining based flow cytometry (reference value: 6.5%); type: functional
# HepG2 [23] = assay: Induction of apoptosis in human HepG2 cells assessed as late apoptotic cells at 8 uM after 24 hrs by Annexin V-FITC/ propidium iodide staining based flow cytometry (reference value: 1.91%); type: functional
# HepG2 [24] = assay: Induction of apoptosis in human HepG2 cells assessed as live cells at 6 uM after 24 hrs by Annexin V-FITC/ propidium iodide staining based flow cytometry (reference value: 91.31%); type: functional
# Mus musculus [25] = assay: Upregulation of Bax protein expression in tumor tissues of Balb/c nude mouse xenografted with human NCI-H460 cells at 25 to 50 mg/kg, ip bid for 13 days measured on day 14 by Western blot analysis; type: functional, organism-based; in short: as §2
# HepG2 [26] = assay: Induction of apoptosis in human HepG2 cells assessed as membrane blebbing at 6 to 10 uM after 12 hrs by acridine orange/ethidium bromide staining based fluorescence microscopic method; type: functional, cell-based
# In short: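 HepG2 cells stained with acridine orange/ethidium bromide and examined by fluorescence microscopy; nuclei scored as yellow/green or orange, with pycnosis, membrane blebbing and cell budding taken as apoptotic morphology.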
structure (smiles),measurement,setting,value
O=c1[nH]c2cc3c(cc2cc1-c1nc2cc(Cl)ccc2[nH]1)OCO3,Activity,Mus musculus [1],inactive
same,T/C,BEL-7404 tumor cell line [2],51.5%
same,Activity,Mus musculus [3],Active
same,Activity,Mus musculus [4],inactive
same,Activity,Mus musculus [5],Non-Toxic
same,Activity,BEL-7404 tumor cell line [6],23.66%
O=c1[nH]c2ccccc2cc1-c1nc2cc(Cl)ccc2[nH]1,Activity,HepG2 [7],Active
same,Activity,HepG2 [8],31.1%
same,Activity,HepG2 [9],29.48%
same,Activity,HepG2 [10],39%
same,Activity,HepG2 [11],Active
same,Activity,HepG2 [12],Active
same,Activity,HepG2 [13],16.68%
same,Activity,HepG2 [14],Active
same,Activity,Mus musculus [15],Active
same,Activity,HepG2 [16],23.66%
same,Activity,HepG2 [17],Dose-dependent effect
same,Activity,Mus musculus [18],Active
same,Activity,HepG2 [19],Active
same,Activity,HepG2 [20],Active
same,Activity,HepG2 [21],0.76%
same,Activity,HepG2 [22],35.9%
same,Activity,HepG2 [23],10.42%
same,Activity,HepG2 [24],68.62%
same,Activity,Mus musculus [25],Active
same,Activity,HepG2 [26],Active
